System: U2OS
Assay: Multiplex assay against U2OS
Format: toxicity, cell-based
Conditions: human
How it was run: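 Tubulin, mitochondrial-mass and membrane-permeability phenotypes are per cents of healthy-nucleus cells. Cells were gated by CellPathfinder machine learning into Hoechst high-intensity objects or normal cells, normal cells into healthy, pyknosed or fragmented nuclei, and pyknosed cells into mitotic or apoptotic. Before that, live cells stained at seeding with Hoechst33342, BioTracker Green Microtubule Cytoskeleton Dye, MitoTracker Red and Annexin V Alexa Fluor 680 were imaged on a CQ1 microscope at 37°C and 5% CO2 after compound addition.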

[1] = 12 h, 1 µM, compound concentration 1 uM, replicate 1
[2] = 12 h, 1 µM, compound concentration 1 uM, replicate 2
[3] = 12 h, 10 µM, compound concentration 10 uM, replicate 1
[4] = 12 h, 10 µM, compound concentration 10 uM, replicate 2
[5] = 24 h, 1 µM, compound concentration 1 uM, replicate 1
[6] = 24 h, 1 µM, compound concentration 1 uM, replicate 2
[7] = 24 h, 10 µM, compound concentration 10 uM, replicate 1
[8] = 24 h, 10 µM, compound concentration 10 uM, replicate 2
[9] = 48 h, 1 µM, compound concentration 1 uM, replicate 1
[10] = 48 h, 1 µM, compound concentration 1 uM, replicate 2
[11] = 48 h, 10 µM, compound concentration 10 uM, replicate 1
[12] = 48 h, 10 µM, compound concentration 10 uM, replicate 2

C=CCN1C[C@H](C(=O)N(CCCN(C)C)C(=O)NCC)C[C@@H]2c3cccc4[nH]cc(c34)C[C@H]21 [CABERGOLINE]
Population Apoptotic (%) [1]: 86%
Population Fragmented Nuclei (%) [1]: 13%
Population Healthy Nuclei (%) [1]: 72%
Population Hoechst High Intensity Objects (%) [1]: 2%
Population Membrane Permeable-Phenotype (%) [1]: 3%
Population Mitochondria Different-Phenotype (%) [1]: 1%
Population Mitotic Cells (%) [1]: 13%
Population Normal (%) [1]: 97%
Population Pyknosed Nuclei (%) [1]: 13%
Population Tubulin-Different-Phenotype (%) [1]: 1%
Total Cell Count [1]: 228
Population Apoptotic (%) [2]: 57%
Population Fragmented Nuclei (%) [2]: 9%
Population Healthy Nuclei (%) [2]: 84%
Population Hoechst High Intensity Objects (%) [2]: 3%
Population Membrane Permeable-Phenotype (%) [2]: 8%
Population Mitochondria Different-Phenotype (%) [2]: 4%
Population Mitotic Cells (%) [2]: 42%
Population Normal (%) [2]: 96%
Population Pyknosed Nuclei (%) [2]: 5%
Population Tubulin-Different-Phenotype (%) [2]: 5%
Total Cell Count [2]: 129
Population Apoptotic (%) [3]: 69%
Population Fragmented Nuclei (%) [3]: 35%
Population Healthy Nuclei (%) [3]: 52%
Population Hoechst High Intensity Objects (%) [3]: 3%
Population Membrane Permeable-Phenotype (%) [3]: 15%
Population Mitochondria Different-Phenotype (%) [3]: 9%
Population Mitotic Cells (%) [3]: 30%
Population Normal (%) [3]: 96%
Population Pyknosed Nuclei (%) [3]: 11%
Population Tubulin-Different-Phenotype (%) [3]: 11%
Total Cell Count [3]: 228
Population Apoptotic (%) [4]: 64%
Population Fragmented Nuclei (%) [4]: 17%
Population Healthy Nuclei (%) [4]: 70%
Population Hoechst High Intensity Objects (%) [4]: 2%
Population Membrane Permeable-Phenotype (%) [4]: 13%
Population Mitochondria Different-Phenotype (%) [4]: 21%
Population Mitotic Cells (%) [4]: 35%
Population Normal (%) [4]: 97%
Population Pyknosed Nuclei (%) [4]: 12%
Population Tubulin-Different-Phenotype (%) [4]: 9%
Total Cell Count [4]: 143
Population Apoptotic (%) [5]: 82%
Population Fragmented Nuclei (%) [5]: 15%
Population Healthy Nuclei (%) [5]: 74%
Population Hoechst High Intensity Objects (%) [5]: 3%
Population Membrane Permeable-Phenotype (%) [5]: 1%
Population Mitochondria Different-Phenotype (%) [5]: 1%
Population Mitotic Cells (%) [5]: 17%
Population Normal (%) [5]: 96%
Population Pyknosed Nuclei (%) [5]: 10%
Population Tubulin-Different-Phenotype (%) [5]: 0%
Total Cell Count [5]: 295
Population Apoptotic (%) [6]: 64%
Population Fragmented Nuclei (%) [6]: 7%
Population Healthy Nuclei (%) [6]: 83%
Population Hoechst High Intensity Objects (%) [6]: 1%
Population Membrane Permeable-Phenotype (%) [6]: 9%
Population Mitochondria Different-Phenotype (%) [6]: 4%
Population Mitotic Cells (%) [6]: 35%
Population Normal (%) [6]: 98%
Population Pyknosed Nuclei (%) [6]: 8%
Population Tubulin-Different-Phenotype (%) [6]: 6%
Total Cell Count [6]: 162
Population Apoptotic (%) [7]: 65%
Population Fragmented Nuclei (%) [7]: 33%
Population Healthy Nuclei (%) [7]: 54%
Population Hoechst High Intensity Objects (%) [7]: 3%
Population Membrane Permeable-Phenotype (%) [7]: 10%
Population Mitochondria Different-Phenotype (%) [7]: 5%
Population Mitotic Cells (%) [7]: 34%
Population Normal (%) [7]: 96%
Population Pyknosed Nuclei (%) [7]: 11%
Population Tubulin-Different-Phenotype (%) [7]: 4%
Total Cell Count [7]: 228
Population Apoptotic (%) [8]: 88%
Population Fragmented Nuclei (%) [8]: 14%
Population Healthy Nuclei (%) [8]: 75%
Population Hoechst High Intensity Objects (%) [8]: 2%
Population Membrane Permeable-Phenotype (%) [8]: 13%
Population Mitochondria Different-Phenotype (%) [8]: 12%
Population Mitotic Cells (%) [8]: 11%
Population Normal (%) [8]: 97%
Population Pyknosed Nuclei (%) [8]: 10%
Population Tubulin-Different-Phenotype (%) [8]: 10%
Total Cell Count [8]: 165
Population Apoptotic (%) [9]: 88%
Population Fragmented Nuclei (%) [9]: 13%
Population Healthy Nuclei (%) [9]: 77%
Population Hoechst High Intensity Objects (%) [9]: 2%
Population Membrane Permeable-Phenotype (%) [9]: 5%
Population Mitochondria Different-Phenotype (%) [9]: 1%
Population Mitotic Cells (%) [9]: 11%
Population Normal (%) [9]: 97%
Population Pyknosed Nuclei (%) [9]: 8%
Population Tubulin-Different-Phenotype (%) [9]: 3%
Total Cell Count [9]: 405
Population Apoptotic (%) [10]: 93%
Population Healthy Nuclei (%) [10]: 73%
Population Hoechst High Intensity Objects (%) [10]: 3%
Population Membrane Permeable-Phenotype (%) [10]: 4%
Population Mitochondria Different-Phenotype (%) [10]: 4%
Population Mitotic Cells (%) [10]: 6%
Population Normal (%) [10]: 96%
Population Pyknosed Nuclei (%) [10]: 13%
Total Cell Count [10]: 221
Population Apoptotic (%) [11]: 86%
Population Fragmented Nuclei (%) [11]: 30%
Population Healthy Nuclei (%) [11]: 57%
Population Hoechst High Intensity Objects (%) [11]: 3%
Population Membrane Permeable-Phenotype (%) [11]: 7%
Population Mitochondria Different-Phenotype (%) [11]: 1%
Population Mitotic Cells (%) [11]: 13%
Population Normal (%) [11]: 96%
Population Pyknosed Nuclei (%) [11]: 12%
Population Tubulin-Different-Phenotype (%) [11]: 3%
Total Cell Count [11]: 303
Population Apoptotic (%) [12]: 87%
Population Fragmented Nuclei (%) [12]: 13%
Population Healthy Nuclei (%) [12]: 66%
Population Hoechst High Intensity Objects (%) [12]: 4%
Population Membrane Permeable-Phenotype (%) [12]: 9%
Population Mitochondria Different-Phenotype (%) [12]: 9%
Population Mitotic Cells (%) [12]: 12%
Population Normal (%) [12]: 95%
Population Pyknosed Nuclei (%) [12]: 20%
Population Tubulin-Different-Phenotype (%) [12]: 5%
Total Cell Count [12]: 206
